From ChEMBL document CHEMBL3227953, “Potential antitumor agents. 30. Mutagenic activity of some 9-anilinoacridines: relationships between structure, mutagenic potential, and antileukemic activity” (J Med Chem, 1979)

Key:
[1] = Toxicity in Salmonella typhimurium TA1537 assessed as growth inhibition after 1 hr; type: organism-based; settings: salmonella enterica subsp. enterica serovar typhimurium, read-out: D50
Procedure, shortened: (§1)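 Overnight shaken L-broth culture from frozen stock. 0.5 mL culture in L broth (10 mL total) with a range of drug concentrations, from nontoxic to clearly toxic, in 50% ethanol. Shaken at 37 °C for 1 h, centrifuged, resuspended in saline, diluted 1 in 10^4, plated in triplicate on L-broth plates, 37 °C, 2 days. Survival = 100Nt/Nc vs untreated. D50 from linear fit of log survival vs dose.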

Salmonella typhimurium [2] = assay: Mutagenic activity in Salmonella typhimurium TA1537 assessed as mutation frequency at 10^4 times D50 after 1 hr; type: toxicity, organism-based; settings: salmonella enterica subsp. enterica serovar typhimurium
Procedure, shortened: (§2)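 Overnight L-broth culture (0.5 mL) exposed to drug (from 50% ethanol) in 10 mL L broth, 37 °C shaking, 1 h; concentration range from non-toxic to clearly toxic. Cells spun, resuspended in saline, plated in triplicate on minimal plates (1 mM histidine, biotin) and, diluted 1 in 10^4, on L-broth plates; 37 °C, 2 days. D50 interpolated from log % survival vs dose; mutation frequency = 100(MT − MC)/S50, background-corrected.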

[3] = Toxicity in Salmonella typhimurium TA98 assessed as growth inhibition after 1 hr; type: organism-based; settings: salmonella enterica subsp. enterica serovar typhimurium, read-out: D50; procedure, shortened: as §1
[4] = Toxicity in Salmonella typhimurium TA100 assessed as growth inhibition after 1 hr; type: organism-based; settings: salmonella enterica subsp. enterica serovar typhimurium, read-out: D50; procedure, shortened: as §1
Salmonella typhimurium [5] = assay: Mutagenic activity in Salmonella typhimurium TA98 assessed as mutation frequency at 10^4 times D50 after 1 hr; type: toxicity, organism-based; settings: salmonella enterica subsp. enterica serovar typhimurium; procedure, shortened: as §2
Salmonella typhimurium [6] = assay: Mutagenic activity in Salmonella typhimurium TA100 assessed as mutation frequency at 10^4 times D50 after 1 hr; type: toxicity, organism-based; settings: salmonella enterica subsp. enterica serovar typhimurium; procedure, shortened: as §2

Compound | GI50 at 1 h [1] [µM] | log(M50) (Salmonella typhimurium [2]) | GI50 at 1 h [3] [µM] | GI50 at 1 h [4] [µM] | M50 (Salmonella typhimurium [5]) [%] | M50 (Salmonella typhimurium [6]) [%] | M50 (Salmonella typhimurium [2]) [%]
CCCS(=O)(=O)Nc1ccc(Nc2c3ccccc3nc3ccccc23)c(OC)c1.CS(=O)(=O)O | 77.6 | -0.7 | – | – | – | – | –
CCS(=O)(=O)Nc1ccc(Nc2c3ccccc3nc3ccccc23)c(OC)c1.CS(=O)(=O)O | 93.2 | -0.3 | – | – | – | – | –
CCCCS(=O)(=O)Nc1ccc(Nc2c3ccccc3nc3ccccc23)c(OC)c1.CS(=O)(=O)O | 69.7 | 0 | – | – | – | – | –
Br.CNc1ccc(Nc2c3ccccc3nc3ccccc23)cc1 | 82 | 2.05 | – | – | – | – | –
CCNc1ccc(Nc2c3ccccc3nc3ccccc23)cc1.Cl | 100 | 1.88 | – | – | – | – | –
CCCNc1ccc(Nc2c3ccccc3nc3ccccc23)cc1.Cl | 98.9 | 1.67 | – | – | – | – | –
CCCCNc1ccc(Nc2c3ccccc3nc3ccccc23)cc1.Cl | 9.8 | 1 | – | – | – | – | –
CCCCCCNc1ccc(Nc2c3ccccc3nc3ccccc23)cc1.Cl | 4.4 | -1 | – | – | – | – | –
CS(=O)(=O)Nc1ccc(Nc2c3ccccc3nc3ccccc23)cc1.Cl | 110 | 2.1 | 180 | 194 | 0 | 0 | 127
CCS(=O)(=O)Nc1ccc(Nc2c3ccccc3nc3ccccc23)cc1.Cl | 81.6 | 2 | – | – | – | – | –
CCCS(=O)(=O)Nc1ccc(Nc2c3ccccc3nc3ccccc23)cc1.Cl | 50.1 | 1.67 | – | – | – | – | –
CCCCS(=O)(=O)Nc1ccc(Nc2c3ccccc3nc3ccccc23)cc1.Cl | 49.3 | 0.78 | – | – | – | – | –
CCCCCS(=O)(=O)Nc1ccc(Nc2c3ccccc3nc3ccccc23)cc1.Cl | 15.6 | 0.6 | – | – | – | – | –
CCCCCCS(=O)(=O)Nc1ccc(Nc2c3ccccc3nc3ccccc23)cc1.Cl | 9.4 | 0.3 | – | – | – | – | –
CC(=O)Nc1ccc2c(Nc3ccc(NS(C)(=O)=O)cc3)c3ccccc3nc2c1.CS(=O)(=O)O | 282 | -0.22 | – | – | – | – | –
CCS(=O)(=O)Nc1ccc(Nc2c3ccccc3nc3cc(NC(C)=O)ccc23)cc1.CS(=O)(=O)O | 221 | 0 | – | – | – | – | –
CCCS(=O)(=O)Nc1ccc(Nc2c3ccccc3nc3cc(NC(C)=O)ccc23)cc1.CS(=O)(=O)O | 114 | 0 | – | – | – | – | –
CCCCS(=O)(=O)Nc1ccc(Nc2c3ccccc3nc3cc(NC(C)=O)ccc23)cc1.CS(=O)(=O)O | 148 | -0.3 | – | – | – | – | –
CCCCCS(=O)(=O)Nc1ccc(Nc2c3ccccc3nc3cc(NC(C)=O)ccc23)cc1.CS(=O)(=O)O | 17.7 | -0.1 | – | – | – | – | –
CCCCCCS(=O)(=O)Nc1ccc(Nc2c3ccccc3nc3cc(NC(C)=O)ccc23)cc1.CS(=O)(=O)O | 3.1 | 0 | – | – | – | – | –
CCCCCS(=O)(=O)Nc1ccc(Nc2c3ccccc3nc3ccccc23)c(OC)c1.CS(=O)(=O)O | 21.1 | 0 | – | – | – | – | –
CCCCCCS(=O)(=O)Nc1ccc(Nc2c3ccccc3nc3ccccc23)c(OC)c1.CS(=O)(=O)O | 15.3 | 0 | – | – | – | – | –
COc1cc(NS(C)(=O)=O)ccc1Nc1c2ccccc2nc2c(C(N)=O)cccc12.Cl | 698 | -0.7 | – | – | – | – | –
CCS(=O)(=O)Nc1ccc(Nc2c3ccccc3nc3c(C(N)=O)cccc23)c(OC)c1.Cl | 467 | 0.18 | – | – | – | – | –
CCCS(=O)(=O)Nc1ccc(Nc2c3ccccc3nc3c(C(N)=O)cccc23)c(OC)c1.Cl | 642 | 0 | – | – | – | – | –
CCCCS(=O)(=O)Nc1ccc(Nc2c3ccccc3nc3c(C(N)=O)cccc23)c(OC)c1.Cl | 330 | 0 | – | – | – | – | –
CCCCCS(=O)(=O)Nc1ccc(Nc2c3ccccc3nc3c(C(N)=O)cccc23)c(OC)c1.Cl | 466 | 0 | – | – | – | – | –
COc1cccc2c1C(=O)c1c(O)c3c(c(O)c1C2=O)C[C@@](O)(C(C)=O)C[C@@H]3O[C@H]1C[C@H](N)[C@H](O)[C@H](C)O1 [DAUNORUBICIN] | 7.4 | 0 | 13.1 | 11.1 | 20 | 4.5 | 0
COc1cccc2c1C(=O)c1c(O)c3c(c(O)c1C2=O)C[C@@](O)(C(=O)CO)C[C@@H]3O[C@H]1C[C@H](N)[C@H](O)[C@H](C)O1 [DOXORUBICIN] | 16.3 | 0 | 6.1 | 11.3 | 14 | 0.5 | 0
